Bioassay records from PubChem BioAssay.
NPY2 pot ag: NPY-Y2 potentiators or agonists, primary screen, cell-based | cells expressing NPY-Y2, potentiator/agonist read-out | activation, % at 3.6 µM | actives 0.45% (n = 220,000); in the data active = activation above about 27%;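 note: cells stimulated with NPY near EC25 plus isoproterenol at EC100; 0% = vehicle plus submaximal agonist and 100% = vehicle plus saturating agonist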
Insulin prom up: insulin promoter activators in MIN6 cells, imaging, high-content screening, mouse beta cells | MIN6 insulin promoter-GFP reporter; active compounds read high | z-score at 5 µM | actives 0.3% (n = 190,000) | AID 1625, 2009;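 active = z-score above 3 at 5 µM with at least 500 cells counted in the well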
NPY Y2 blocker: NPY-Y2 receptor antagonists, primary screen, cell-based; Neuropeptide Y receptor type 2 (Homo sapiens), P49146; NPY-Y2 expressing cells, antagonist mode; inhibition, % at 2.7 µM; actives 0.99% (n = 140,000); AID 793, 2007; in the data active = inhibition above about 17%;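 note: 0% = vehicle with agonist challenge and 100% = reference antagonist with challenge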
INS promoter inh: inhibitors of insulin promoter-driven GFP, primary screen, imaging, TRM-6 cells, eGFP reporter, cell count; reporter expression induced with tamoxifen; inhibition, % at 2 µM; AID 1273, 2008; actives 0.9% (n = 130,000);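 active = inhibition above the mean plus 3 SD, with well images judged a real hit on visual review, cut at about 60% in these data, passing the limit was not always enough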
NPY1 pot ag: NPY-Y1 receptor potentiators or agonists, primary screen, cell-based; activation, % at 3.6 µM; Neuropeptide Y receptor type 1 (Homo sapiens), P25929; actives 0.37% (n = 220,000); NPY-Y1 expressing cells, potentiator/agonist activation; AID 1304, 2008; in the data active = activation above about 33%, passing the limit was not always enough;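 note: cells stimulated with NPY at EC10 then isoproterenol at EC100; 0% = low agonist plus stimulus and 100% = saturating agonist plus stimulus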
Target sequence (P25929 whole entry, looked up): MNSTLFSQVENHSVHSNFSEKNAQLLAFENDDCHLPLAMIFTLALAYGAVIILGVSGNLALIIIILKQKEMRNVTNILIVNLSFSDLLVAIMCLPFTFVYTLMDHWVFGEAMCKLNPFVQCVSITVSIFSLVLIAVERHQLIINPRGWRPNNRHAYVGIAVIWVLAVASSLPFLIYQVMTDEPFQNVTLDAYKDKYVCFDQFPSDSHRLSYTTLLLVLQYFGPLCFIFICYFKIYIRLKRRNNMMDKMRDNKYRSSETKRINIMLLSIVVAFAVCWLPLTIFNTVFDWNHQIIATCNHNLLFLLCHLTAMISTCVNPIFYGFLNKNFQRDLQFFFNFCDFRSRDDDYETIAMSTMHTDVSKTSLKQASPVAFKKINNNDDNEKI
NPY-Y1 antag: NPY-Y1 receptor antagonists, primary screen, cell-based | Neuropeptide Y receptor type 1 (Homo sapiens), P25929 | HEK293-CNG Y1 cells, membrane potential fluorescence; NPY at EC95, then isoproterenol | inhibition, % at 3.6 µM | actives 1% (n = 200,000);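 active = inhibition above the campaign mean inhibition of all tested compounds plus 3 SD, cut at about 20% in these data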;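 note: 0% = DMSO wells given NPY plus isoproterenol and 100% = isoproterenol alone without NPY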
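Material: HEK293 Y1/CNG channel cell line | Also added: NPY (25 nM), isoproterenol (1 µM), Ro 20-1724 (25 µM) | Compound: One concentration, 3.6 µM, in 0.4% DMSO | Schedule: 3 h dye uptake, 1 h room-temperature compound, 45 min post-isoproterenol | Signal: Membrane-potential fluorescent dye readout | Read-out: % inhibition of NPY effect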
The depositor's hits bear a star; . = no result shown. Only some compounds are listed: those with a hit (about 2.5% of all), similar ones and a draw of the others.

SMILES	NPY2 pot ag	Insulin prom up	NPY Y2 blocker	INS promoter inh	NPY1 pot ag	NPY-Y1 antag
OCCN(/C=N/c1nc(-c2ccc(Br)cc2)cs1)CCO	3	0.58	-2	-7	12	1
COc1c2c(nc3ccccc13)OC(C(C)(O)COC(C)=O)C2 (configuration not stated)	8	3.3*	2	-80	-2	-5
O=C(/C=C/c1ccco1)NC(=S)Nc1ccccc1N1CCCC1	-5	3.1*	.	5	6	5
COc1ccc(N2CCN(c3oc(COc4ccccc4)nc3C#N)CC2)cc1	-12	-1.8	27*	.	1	39*
Cn1c(C(=O)N(Cc2ccccc2)Cc2ccccn2)cc2sccc21	12	-0.52	11	26	16	-1
CC(C)NC(=O)c1onc(CSc2ccc(C(C)C)cc2)c1C(=O)O	-19	-1.3	11	-16	6	16
O=C(C1=NN(c2ccccc2)C2C(=O)N(c3ccc(Cl)cc3)C(=O)C12)c1ccccc1 (configuration not stated)	3	0.77	7	16	-14	1
CCC(C(=O)Nc1cccc(C(F)(F)F)c1)c1ccccc1 (configuration not stated)	-14	0.67	7	-50	-7	20*
CC(C)/C=N/NC(=O)c1ccc(Cl)cc1	1	0.2	1	17	-12	5
O=C(C1=NN(c2ccccc2)C2C(=O)N(c3cccc(Cl)c3)C(=O)C12)c1ccccc1 (configuration not stated)	-13	3.2*	1	-18	-59	10
Cc1ccc(C(=O)n2nc(-c3cccnc3)nc2N)cc1	11	.	3	14	0	-2
O=C(O)c1ccc(-c2ncc[nH]2)cc1	11	0.31	.	80*	0	2
O=C1NCCCC1C(=O)N/N=C/c1cccc(O)c1 (configuration not stated)	-2	-0.08	2	26	-3	-1
COc1ccc(-c2cc(C(F)(F)F)n3ncc(C(=O)O)c3n2)cc1OC	21	-0.3	4	0	-7	-3
Cc1ccc(NCc2ccc(O)c3ncccc23)cc1	1	1.3	.	29	16	-2
C=CCNC(=S)Nc1c(N)n(C)c(=O)n(C)c1=O	0	-1.2	.	.	15	.
CCOc1ccc(Br)cc1CNc1ccc2c(c1)OCCO2	-12	0.56	.	.	-27	9
CCCCOn1c(C)c(C(=O)OCC)c2c3nonc3ccc21	-45	.	23*	43	-67	67*
O=C(N/C(=C/c1cccs1)C(=O)N1CCOCC1)c1ccccc1	-5	0.12	.	-7	18	0
CNC(=S)N(CCc1ccccc1)Cc1cc2cc(OC)c(OC)cc2[nH]c1=O	6	-0.03	2	62*	-9	4
CCOC(=O)N1CCN=C1SCc1ccc(Cl)c(Cl)c1	-15	-1.4	.	-58	-13	7
CC1CCN(C(=S)c2cn(Cc3ccccc3F)c3ccccc23)CC1	-17	0.31	29*	-17	-7	45*
CC(C)(CO)NCC(O)COc1ccc2c(c1)CCC2 (configuration not stated)	88*	0.14	3	0	101*	-13
CC(Nc1nc(N2CCCCC2)nc2ccccc12)c1ccccc1 (configuration not stated)	-16	2	45*	-71	-26	46*
CCCCSCCCNC(=O)Nc1ccc(C)c(C)c1	3	.	.	-14	-9	2
Cc1ccccc1NC(=O)c1ccc(CN2CCC(Cc3ccccc3)CC2)cc1	38*	0.25	13	6	20	6
Cc1ccc(-c2cc(-c3ccco3)c3c(N)c(C(=O)NN)oc3n2)cc1	5	3*	.	.	-4	.
Cc1nn(C)c(C(=O)NNC(=S)NC2CCCCC2)c1Br	0	0.04	.	.	14	-2
C=CCc1ccccc1OCC(O)CN1CCN(Cc2ccc3c(c2)OCO3)CC1 (configuration not stated)	87*	0.27	7	16	92*	-16
Cc1ccc(Cn2c(=N)n(CC(O)c3ccco3)c3ccccc32)cc1 (configuration not stated)	-16	-11	23*	.	-21	17
